# Key:
# A2780 [1] = assay: Cytotoxicity against human A2780 cells assessed as growth inhibition after 72 hrs by WST-1 assay; assay type: functional, cell-based; details: A2780, 72 h
# HCT-116 [2] = assay: Cytotoxicity against human HCT116 cells assessed as growth inhibition after 72 hrs by WST-1 assay; assay type: functional, cell-based; details: HCT-116, 72 h
# [3] = Toxicity in ip dosed NMRI mouse assessed as blood cell count administered as bid for 5 days; assay type: organism-based; details: in vivo
# [4] = Cmax in NMRI mouse at 50 mg/kg, iv; assay type: ADME, organism-based; design: dose 50 mg/kg, route intravenous; details: in vivo
# Summary of the method: (§1)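 Mouse PK after a single i.v. dose. Plasma proteins were precipitated with acetonitrile containing internal standard (3:1 v/v). Samples were analysed by UPLC-MS/MS on a C18 column at 40°C with an acetonitrile–0.05% formic acid gradient, using positive electrospray MRM. Parameters were derived by non-compartmental analysis.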
# [5] = Apparent volume of distribution in NMRI mouse at 50 mg/kg, iv; assay type: ADME, organism-based; design: dose 50 mg/kg, route intravenous; details: in vivo, read-out: Vz; summary of the method: as §1
# [6] = Half life in NMRI mouse at 50 mg/kg, iv; assay type: ADME, organism-based; design: dose 50 mg/kg, route intravenous; details: in vivo; summary of the method: as §1
# HCT-116 [7] = assay: Resistance factor, ratio of IC50 for APO866-resistant human HCT116 cells to IC50 for human HCT116 cells; assay type: functional
# [8] = Tmax in NMRI mouse at 50 mg/kg, iv; assay type: ADME, organism-based; design: dose 50 mg/kg, route intravenous; details: in vivo; summary of the method: as §1
# MCF7 [9] = assay: Cytotoxicity against human MCF-7 cells assessed as growth inhibition after 72 hrs by WST-1 assay; assay type: functional, cell-based; details: MCF7, 72 h
# HCT-116 [10] = assay: Cytotoxicity against APO866-resistant human HCT116 cells assessed as growth inhibition after 72 hrs by WST-1 assay; assay type: functional, cell-based; details: HCT-116, 72 h
# [11] = Clearance in NMRI mouse at 50 mg/kg, iv; assay type: ADME, organism-based; design: dose 50 mg/kg, route intravenous; details: in vivo; summary of the method: as §1
# [12] = AUC in NMRI mouse at 50 mg/kg, iv; assay type: ADME, organism-based; design: dose 50 mg/kg, route intravenous; details: plasma; summary of the method: as §1
# [13] = Toxicity in ip dosed NMRI mouse assessed as body weight loss administered as bid for 5 days; assay type: organism-based; details: in vivo
# [14] = target: Nicotinamide phosphoribosyltransferase (Homo sapiens, UniProt P43490); assay: Inhibition of NAMPT in human HepG2 cells using [14C]-nicotinamide/PRPP as substrate assessed as formation of [14C]-nicotinamide mononucleotide after 1 hr by liquid scintillation counting analysis; assay type: cell-based
# Sequence of Nicotinamide phosphoribosyltransferase (P43490 whole entry): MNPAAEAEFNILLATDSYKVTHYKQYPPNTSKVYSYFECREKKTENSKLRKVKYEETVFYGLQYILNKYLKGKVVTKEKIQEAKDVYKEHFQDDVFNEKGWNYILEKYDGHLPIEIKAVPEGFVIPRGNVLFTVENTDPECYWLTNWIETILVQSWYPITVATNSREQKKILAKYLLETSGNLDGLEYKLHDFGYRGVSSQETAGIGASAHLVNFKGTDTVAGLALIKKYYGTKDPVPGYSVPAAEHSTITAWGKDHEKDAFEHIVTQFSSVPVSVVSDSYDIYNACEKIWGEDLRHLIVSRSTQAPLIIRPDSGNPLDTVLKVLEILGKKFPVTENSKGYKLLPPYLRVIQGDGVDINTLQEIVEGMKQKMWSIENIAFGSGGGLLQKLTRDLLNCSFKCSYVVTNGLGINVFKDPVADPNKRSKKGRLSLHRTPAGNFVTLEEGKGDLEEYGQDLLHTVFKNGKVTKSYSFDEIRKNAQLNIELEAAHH
# Plasma = assay: Metabolic stability in mouse plasma assessed as compound hydrolysis; assay type: ADME, cell-free
# [15] = Apparent volume of distribution in NMRI mouse at 20 mg/kg, iv; assay type: ADME, organism-based; design: dose 20 mg/kg, route intravenous; details: in vivo, read-out: Vz; summary of the method: as §1
# SK-OV-3 = assay: Cytotoxicity against human SKOV3 cells by clonogenic assay; assay type: functional, cell-based
# A2780 [16] = assay: Antitumor activity against human A2780 cells xenografted in NMRI/nude mouse assessed as tumor growth inhibition at 15 mg/kg, ip bid administered for 5 days measured at day 14 relative to vehicle-treated control; assay type: functional; details: route intraperitoneal
# [17] = AUC in NMRI mouse at 20 mg/kg, iv; assay type: ADME, organism-based; design: dose 20 mg/kg, route intravenous; details: plasma; summary of the method: as §1
# [18] = Tmax in NMRI mouse at 20 mg/kg, iv; assay type: ADME, organism-based; design: dose 20 mg/kg, route intravenous; details: in vivo; summary of the method: as §1
# [19] = Half life in NMRI mouse at 20 mg/kg, iv; assay type: ADME, organism-based; design: dose 20 mg/kg, route intravenous; details: in vivo; summary of the method: as §1
# [20] = Clearance in NMRI mouse at 20 mg/kg, iv; assay type: ADME, organism-based; design: dose 20 mg/kg, route intravenous; details: in vivo; summary of the method: as §1
# [21] = Cmax in NMRI mouse at 20 mg/kg, iv; assay type: ADME, organism-based; design: dose 20 mg/kg, route intravenous; details: in vivo; summary of the method: as §1
# A-431 = assay: Cytotoxicity against human A431 cells by clonogenic assay; assay type: functional, cell-based
# Mus musculus = assay: Toxicity in human A2780 cells xenografted NMRI/nude mouse containing small tumors assessed as effect on body weight at 15 mg/kg, ip bid administered for 5 days measured at day 14 relative to vehicle-treated control; assay type: organism-based; design: dose 15 mg/kg, route intraperitoneal; details: in vivo, 120 h
# A2780 [22] = assay: cells; details: Homo sapiens
# MCF7 [23] = assay: cells; details: Homo sapiens
# PC-3 = assay: Cytotoxicity against human PC3 cells by clonogenic assay; assay type: functional, cell-based
# [24] = Cytotoxicity against human NYH cells by clonogenic assay; assay type: functional, cell-based
Structure (SMILES),IC50 (A2780 [1]) [nM],IC50 (MCF7 [9]) [nM],further results
O=C1C(=O)C(Nc2ccncc2)C1NCCCCCCS(=O)(=O)N(OCCN1CCOCC1)C1CCCCC1 (stereo not given),0.49,9,IC50 (HCT-116 [2]): 39 nM; MTD at 120 h [3]: < 10 mg/kg; Cmax [4]: 33500 ng/mL; Vd [5]: 1.2 L/kg; half-life [6]: 12.6 min; Ratio IC50 (HCT-116 [7]): 128; Tmax [8]: 4.98 min; IC50 (HCT-116 [10]): > 5000 nM; clearance [11]: 66.6 mL/min/kg; AUC [12]: 12500 ng·h/mL; MTD at 120 h [13]: < 10 mg/kg
O=C(NCCCCCCCS(=O)(=O)N(OCCN1CCOCC1)C1CCCCC1)Nc1ccncc1,1.8,7.4,–
O=C1C(=O)C(Nc2ccncc2)C1NCCCCCCC(=O)N(Cc1ccccc1)OCCN1CCOCC1 (stereo not given),0.29,12.3,–
O=C(NCCCCCCS(=O)(=O)N(OCCN1CCOCC1)C1CCC1)NCc1cccnc1,2.2,11,–
N#C/N=C(\NCCCCCC(=O)N(Cc1ccccc1)OCCN1CCOCC1)Nc1ccncc1,0.081,0.021,–
N#C/N=C(\NCCCCCCS(=O)(=O)N(OCCN1CCOCC1)C1CCC1)Nc1ccncc1,0.049,0.007,–
C[C@@H](CCCCCN/C(=N\C#N)Nc1ccncc1)C(=O)NOC1CCCCC1,0.08,1,–
O=C(NCCCCCCS(=O)(=O)N(CCN1CCOCC1)CC1CCCCC1)Nc1ccncc1,0.56,1.4,IC50 [14]: 133 nM
O=C1C(=O)C(Nc2ccncc2)C1NCCCCCCCS(=O)(=O)N(OCCN1CCOCC1)C1CCCCC1 (stereo not given),0.49,8,IC50 [14]: 3.6 nM
N#C/N=C(\NCCCCCCCS(=O)(=O)N(OCCN1CCOCC1)C1CCCCC1)Nc1ccncc1,0.089,0.29,–
O=C1C(=O)C(Nc2ccncc2)C1NCCCCCS(=O)(=O)N(OCCN1CCOCC1)C1CCCC1 (stereo not given),0.38,46.3,–
N#C/N=C(\NCCCCCCC(=O)N(OCCN1CCOCC1)C1CCCCC1)Nc1ccccc1,98,1020,–
O=C(NCCCCCCS(=O)(=O)N(CCN1CCOCC1)CC1CCCCC1)NCc1cccnc1,0.17,0.93,IC50 [14]: 11.8 nM
N#C/N=C(\NCCCCC[C@H](Cc1ccccc1)C(=O)NOC1CCCCC1)Nc1ccncc1,0.22,1.7,Stability (Plasma): Unstable
O=C(/C=C/c1cccnc1)NCCCCC1CCN(C(=O)c2ccccc2)CC1 [DAPORINAD],1.6,7.4,IC50 (HCT-116 [2]): 10.9 nM; MTD at 120 h [3]: < 10 mg/kg; Vd [15]: 0.998 L/kg; IC50 (SK-OV-3): 211 nM; T/C (A2780 [16]): 52%; AUC [17]: 12300 ng·h/mL; Tmax [18]: 15 min; half-life [19]: 24 min; clearance [20]: 27 mL/min/kg; Cmax [21]: 14600 ng/mL; IC50 (A-431): 6.1 nM; Activity (Mus musculus): Non-toxic; IC50 (HCT-116 [10]): 946 nM; IC50 (A2780 [22]): 5.7 nM; IC50 (MCF7 [23]): 8.4 nM; IC50 (PC-3): 3.8 nM; MTD at 120 h [13]: < 10 mg/kg; IC50 [24]: 1.5 nM
O=C(NCCCCCCS(=O)(=O)N(CCCN1CCOCC1)C1CCC1)NCc1cccnc1,1.7,8.7,–
N#C/N=C(\NCCCCCCC(=O)N(OCCN1CCOCC1)C1CCCCC1)Nc1ccncc1,0.1,0.42,IC50 [14]: 0.2 nM
O=S(=O)(CCCCCCNC(=S)Nc1ccncc1)N(OCCN1CCOCC1)C1CCCC1,0.16,0.31,–
O=C(NCCCCCCCS(=O)(=O)N(OCCN1CCOCC1)C1CCCCC1)NCc1cccnc1,0.31,3.6,–
O=C(NCCCCCCS(=O)(=O)N(OCCN1CCOCC1)C1CCCC1)NCc1cccnc1,0.58,5.8,–
O=C(CCCCCCNC(=S)NCc1cccnc1)N(OCCN1CCOCC1)C1CCCCC1,0.91,5.5,IC50 [14]: 8.2 nM
O=C1C(=O)C(Nc2ccncc2)C1NCCCCCS(=O)(=O)N(OCCN1CCOCC1)C1CCCCC1 (stereo not given),0.57,35.8,IC50 [14]: 49.6 nM
N#CNC(=Nc1ccncc1)NCCCCCCS(=O)(=O)NOCC1CCCCC1,0.16,3.4,IC50 [14]: 2.4 nM
O=C(NCCCCCS(=O)(=O)N(OCCN1CCOCC1)C1CCCCC1)NCc1cccnc1,4.6,6.5,–

# From ChEMBL document CHEMBL3091343, “Nicotinamide phosphoribosyltransferase inhibitors, design, preparation, and structure-activity relationship” (J Med Chem, 2013)
